Values after ≈ are worked out from the molar mass of the structure shown.
Tests used:
[1] = Cytotoxicity against African green monkey Vero cells assessed as survival at 50 ug/ml after 48 hrs by Cell-Titre Blue assay; assay type: cell-based; conditions: chlorocebus sabaeus, read-out: Survival
Method in brief: (§1)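 Vero cells in DMEM with 10% FBS, seeded at 20,000 cells/well and left to adhere overnight at 37 °C, 5% CO2. Medium then replaced with fresh medium containing compound, 48 h. Cell-Titer Blue added for a further 2 h; OD read at 560 nm. % survival = OD test/OD of DMSO-medium control ×100.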

[2] = test system: Mycobacterium tuberculosis; experiment: Antitubercular activity against Mycobacterium tuberculosis H37Rv ATCC 27294 in GAST/Fe medium after 1 week by broth microdilution method; assay type: functional; conditions: H37Rv ATCC 27294, 168 h
Method in brief: (§2)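 Two-fold serial dilutions from DMSO stocks added to medium; equal volume of H37Rv diluted to 10,000 cells/mL in the same medium. DMSO-only wells; isoniazid positive control. 37 °C; growth read by inverted enlarging mirror. Quadruplicate. MIC = lowest concentration completely inhibiting growth.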

[3] = test system: Mycobacterium tuberculosis; experiment: Antitubercular activity against Mycobacterium tuberculosis H37Rv ATCC 27294 in 7H9/ADC/Tween medium after 1 week by broth microdilution method; assay type: functional; conditions: H37Rv ATCC 27294, 168 h; method in brief: as §2
[4] = test system: Mycobacterium tuberculosis; experiment: Antitubercular activity against Mycobacterium tuberculosis H37Rv ATCC 27294 in GAST/Fe medium after 2 weeks by broth microdilution method; assay type: functional; conditions: H37Rv ATCC 27294, 336 h; method in brief: as §2
[5] = Cytotoxicity against African green monkey Vero cells assessed as survival at 25 ug/ml after 48 hrs by Cell-Titre Blue assay; assay type: cell-based; conditions: chlorocebus sabaeus, read-out: Survival; method in brief: as §1
[6] = test system: Mycobacterium tuberculosis; experiment: Antitubercular activity against Mycobacterium tuberculosis H37Rv ATCC 27294 in 7H9/ADC/Tween medium after 2 weeks by broth microdilution method; assay type: functional; conditions: H37Rv ATCC 27294, 336 h; method in brief: as §2

SMILES	viability at 48 h, 50 ug/ml [1] [%]	MIC [2] [µg/mL]	MIC [3] [µg/mL]	MIC [4] [µg/mL]	viability at 48 h, 25 ug/ml [5] [%]	MIC [6] [µg/mL]
Cc1cccc(C)c1N1CN2C(=C(O)[C@H]1c1ccc(O)cc1)Nc1ccccc12	63	6.25 (≈ 16.2 µM)	12.5 (≈ 32.4 µM)	9.4 (≈ 24.4 µM)	66	19 (≈ 49.3 µM)
Cc1ccc([C@@H]2C(O)=C3Nc4ccccc4N3CN2c2c(C)cccc2C)c(N)c1C	73	37 (≈ 89.7 µM)	100 (≈ 242 µM)	75 (≈ 182 µM)	64	> 100
COc1ccc(N2CN3C(=C(O)[C@H]2c2cccc(-c4ccccn4)c2)Nc2ccccc23)cc1	56	12.5 (≈ 27.9 µM)	≥ 100	19 (≈ 42.4 µM)	66	> 100
COc1ccc([C@@H]2C(O)=C3Nc4ccccc4N3CN2c2cc(Cl)cc(Cl)c2)cc1OC		100 (≈ 213 µM)	> 100	> 100		> 100
OC1=C2Nc3ccccc3N2CN(c2c(Cl)cccc2Cl)[C@@H]1c1cccc(O)c1	61	6.25 (≈ 14.7 µM)	37 (≈ 86.8 µM)	9.4 (≈ 22.1 µM)	63	50 (≈ 117 µM)
O=[N+]([O-])c1ccc(N2CN3C(=C(O)[C@H]2c2ccccc2[N+](=O)[O-])Nc2ccccc23)cc1	61	37 (≈ 85.8 µM)	37 (≈ 85.8 µM)	37 (≈ 85.8 µM)	53	50 (≈ 116 µM)
COc1ccccc1[C@@H]1C(O)=C2Nc3ccccc3N2CN1c1cc(Cl)cc(Cl)c1		50 (≈ 114 µM)	100 (≈ 227 µM)	100 (≈ 227 µM)		100 (≈ 227 µM)
OC1=C2Nc3ccccc3N2CN(c2ccc(Br)cc2)[C@@H]1c1ccc(O)cc1		75 (≈ 172 µM)	≥ 100	75 (≈ 172 µM)		> 100
O=[N+]([O-])c1ccc(N2CN3C(=C(O)[C@H]2c2cccc([N+](=O)[O-])c2)Nc2ccccc23)cc1	69	3.13 (≈ 7.26 µM)	25 (≈ 57.9 µM)	4.7 (≈ 10.9 µM)	66	37 (≈ 85.8 µM)
COc1ccc([C@@H]2C(O)=C3Nc4ccccc4N3CN2c2ccc(OC)cc2)cc1		50 (≈ 125 µM)	100 (≈ 249 µM)	75 (≈ 187 µM)		≥ 100
NNC(=O)c1ccncc1 [ISONIAZID]	100	0.02 (≈ 0.146 µM)	0.02 (≈ 0.146 µM)	0.02 (≈ 0.146 µM)	100	0.02 (≈ 0.146 µM)
OC1=C2Nc3ccccc3N2CN(c2cc(Cl)cc(Cl)c2)[C@@H]1c1ccccc1Cl		> 100	≥ 100	> 100		> 100
COc1ccc(N2CN3C(=C(O)[C@H]2c2cccc(Br)c2)Nc2ccccc23)cc1		> 100	> 100	> 100		> 100
COc1ccccc1N1CN2C(=C(O)[C@H]1c1ccccc1O)Nc1ccccc12	69	19 (≈ 49 µM)	50 (≈ 129 µM)	25 (≈ 64.5 µM)	63	75 (≈ 194 µM)
O=[N+]([O-])c1ccc([C@@H]2C(O)=C3Nc4ccccc4N3CN2c2ccc(Cl)cc2)cc1		100 (≈ 238 µM)	> 100	> 100		> 100
COc1ccccc1[C@@H]1C(O)=C2Nc3ccccc3N2CN1c1c(C)cccc1C		100 (≈ 250 µM)	50 (≈ 125 µM)	100 (≈ 250 µM)		> 100
COc1ccc(O)c([C@@H]2C(O)=C3Nc4ccccc4N3CN2c2ccc(C(=O)O)cc2)c1		> 100	> 100	> 100		> 100
OC1=C2Nc3ccccc3N2CN(c2cc(Cl)cc(Cl)c2)[C@@H]1c1ccc(Cl)cc1	69	37 (≈ 83.2 µM)	100 (≈ 225 µM)	50 (≈ 112 µM)	63	≥ 100

Source: ChEMBL document CHEMBL3297722, “Design, synthesis and docking studies of some novel (R)-2-(4'-chlorophenyl)-3-(4'-nitrophenyl)-1,2,3,5-tetrahydrobenzo[4,5] imidazo [1,2-c]pyrimidin-4-ol derivatives as antitubercular agents” (Eur J Med Chem, 2014)
